From ChEMBL document CHEMBL1136718, “Synthesis and cytotoxic activity of carboxamide derivatives of benzo[b][1,6]naphthyridines” (J Med Chem, 2003)

Legend:
Jurkat = assay: Growth inhibitory activity against human Jurkat leukemia cell line (JLC); assay type: functional, cell-based
Procedure, shortened: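 Human Jurkat leukemia (JL_C) cells seeded at 3.75 × 10³/well and grown 4 days with drug. Growth read by sulforhodamine assay. IC50 is the drug concentration that reduces cell number to 50% of control cultures. Independent assays run in duplicate.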

[1] = tested on: Lewis lung carcinoma cell line; assay: Growth inhibitory activity against murine Lewis lung carcinoma cell line; assay type: functional, cell-based; settings: Mus musculus
Procedure, shortened: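 Lewis lung carcinoma cells seeded at 10³/well and cultured 4 days with drug. Growth measured by sulforhodamine assay. IC50 is the concentration reducing cell number to 50% of control cultures. Independent duplicate assays.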

P388 = assay: Growth inhibitory activity against murine P388 leukemia cells; assay type: functional, cell-based; settings: Mus musculus
Procedure, shortened: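 P388 murine leukemia cells plated at 4.5 × 10³/well and exposed to drug for 3 days. Growth read by [3H]TdR uptake. IC50 is the concentration reducing cell number to 50% of control. Independent assays done in duplicate.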

[2] = Ratio of growth inhibitory activity against human Jurkat leukemia cell line (JLA- resistant to amsacrine) to that of Jurkat leukemia cell line; assay type: functional
Procedure, shortened: (§1)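 Parent Jurkat (JL_C) cells and the amsacrine-resistant (JL_A) or doxorubicin-resistant (JL_D) sublines each seeded at 3.75 × 10³/well. Cultured 4 days with drug and read by sulforhodamine assay. The ratio is the subline IC50 divided by the JL_C IC50. Duplicate independent assays.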

[3] = Ratio of growth inhibitory activity against human Jurkat leukemia cell line (JLD- resistant to doxorubicin) to that of Jurkat leukemia cell line; assay type: functional; procedure, shortened: as §1
Mus musculus [4] = assay: Number of mice(with Colon 38 tumors) cured after treatment of 2.6 mg/kg/day single dose out of 5 mice; assay type: functional
Procedure, shortened: (§2)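 BDF1 mice bearing subcutaneous Colon 38 tumors (flank implants of 1 mm³ fragments) were treated at a diameter of about 4-6 mm. They received one intraperitoneal dose of the hydrochloride salt in distilled water, 0.01 mL/g. A cure is a mouse with no measurable tumor 20 days after treatment began, reported over the total mice per group.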

Mus musculus [5] = assay: Number of mice(with Colon 38 tumors) cured after treatment of 3.9 mg/kg/day single dose out of 5 mice; assay type: functional; procedure, shortened: as §2
Mus musculus [6] = assay: In vivo antitumor activity against subcutaneous Colon 38 tumors in mice determined as delay in growth after 2.6 mg/kg/day single dose; assay type: functional
Procedure, shortened: (§3)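 Colon 38 fragments (1 mm³) implanted subcutaneously in one flank of BDF1 mice. Treated at a tumor diameter of about 4-6 mm (7-8 days), five mice per group. A single intraperitoneal dose was given as the hydrochloride in distilled water, 0.01 mL/g. Calipers three times weekly, volume = 0.52a²b. Growth delay is the time for mean volume to reach 4-fold the pretreatment volume.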

Mus musculus [7] = assay: In vivo antitumor activity against subcutaneous Colon 38 tumors in mice determined as delay in growth after 3.9 mg/kg/day single dose; assay type: functional; procedure, shortened: as §3
Mus musculus [8] = assay: Number of mice(with Colon 38 tumors) cured after treatment of 30 mg/kg/day single dose out of 5 mice; assay type: functional
Mus musculus [9] = assay: In vivo antitumor activity against subcutaneous Colon 38 tumors in mice determined as delay in growth after 30 mg/kg/day single dose; assay type: functional
Mus musculus [10] = assay: Number of mice(with Colon 38 tumors) cured after treatment of 65 mg/kg/day dose given as 2 times in a day for 2 days out of 5 mice; assay type: functional
Mus musculus [11] = assay: In vivo antitumor activity against subcutaneous Colon 38 tumors in mice determined as delay in growth after 65 mg/kg/day dose given as 2 times in a day for 2 days; assay type: functional
Mus musculus [12] = assay: Number of mice(with Colon 38 tumors) cured after treatment of 8.9 mg/kg/day single dose out of 5 mice; assay type: functional; procedure, shortened: as §2
Mus musculus [13] = assay: In vivo antitumor activity against subcutaneous Colon 38 tumors in mice determined as delay in growth after 8.9 mg/kg/day single dose; assay type: functional; procedure, shortened: as §3
Mus musculus [14] = assay: Number of mice(with Colon 38 tumors) cured after treatment of 5.9 mg/kg/day single dose out of 5 mice; assay type: functional; procedure, shortened: as §2
Mus musculus [15] = assay: Number of mice(with Colon 38 tumors) cured after treatment of 13.3 mg/kg/day single dose out of 5 mice; assay type: functional; procedure, shortened: as §2
Mus musculus [16] = assay: In vivo antitumor activity against subcutaneous Colon 38 tumors in mice determined as delay in growth after 13.3 mg/kg/day single dose; assay type: functional; procedure, shortened: as §3
Mus musculus [17] = assay: In vivo antitumor activity against subcutaneous Colon 38 tumors in mice determined as delay in growth after 5.9 mg/kg/day single dose; assay type: functional; procedure, shortened: as §3
Mus musculus [18] = assay: Number of mice(with Colon 38 tumors) cured after treatment of 5.9 mg/kg/day single dose out of 10 mice; assay type: functional; procedure, shortened: as §2
Mus musculus [19] = assay: Number of mice(with Colon 38 tumors) cured after treatment of 8.9 mg/kg/day single dose out of 4 mice; assay type: functional; procedure, shortened: as §2
Mus musculus [20] = assay: Number of mice(with Colon 38 tumors) cured after treatment of 3.9 mg/kg/day single dose out of 4 mice; assay type: functional; procedure, shortened: as §2
Mus musculus [21] = assay: Number of mice(with Colon 38 tumors) cured after treatment of 200 mg/kg/day dose given as 2 times in a day for 7 days out of 5 mice; assay type: functional
Mus musculus [22] = assay: In vivo antitumor activity against subcutaneous Colon 38 tumors in mice determined as delay in growth after 200 mg/kg/day dose given as 2 times in a day for 7 days; assay type: functional
Mus musculus [23] = assay: Number of mice(with Colon 38 tumors) cured after treatment of 13.3 mg/kg/day dose given as 3 times in a day for 4 days out of 5 mice; assay type: functional
Mus musculus [24] = assay: In vivo antitumor activity against subcutaneous Colon 38 tumors in mice determined as delay in growth after 13.3 mg/kg/day dose given as 3 times in a day for 4 days; assay type: functional
Mus musculus [25] = assay: Number of mice(with Colon 38 tumors) cured after treatment of 3.9 mg/kg/day dose given as 3 times in a day for 4 days out of 5 mice; assay type: functional
Mus musculus [26] = assay: In vivo antitumor activity against subcutaneous Colon 38 tumors in mice determined as delay in growth after 3.9 mg/kg/day dose given as 3 times in a day for 4 days; assay type: functional
Mus musculus [27] = assay: Number of mice(with Colon 38 tumors) cured after treatment of 2.6 mg/kg/day dose given as 3 times in a day for 4 days out of 5 mice; assay type: functional
Mus musculus [28] = assay: In vivo antitumor activity against subcutaneous Colon 38 tumors in mice determined as delay in growth after 2.6 mg/kg/day dose given as 3 times in a day for 4 days; assay type: functional
Mus musculus [29] = assay: Number of mice(with Colon 38 tumors) cured after treatment of 45 mg/kg/day dose given as 3 times in a day for 4 days out of 5 mice; assay type: functional
Mus musculus [30] = assay: In vivo antitumor activity against subcutaneous Colon 38 tumors in mice determined as delay in growth after 45 mg/kg/day dose given as 3 times in a day for 4 days; assay type: functional
Mus musculus [31] = assay: Number of mice(with Colon 38 tumors) cured after treatment of 65 mg/kg/day dose given as 3 times in a day for 4 days out of 5 mice; assay type: functional
Mus musculus [32] = assay: In vivo antitumor activity against subcutaneous Colon 38 tumors in mice determined as delay in growth after 65 mg/kg/day dose given as 3 times in a day for 4 days; assay type: functional

SMILES | IC50 (Jurkat) | IC50 [1] | IC50 (P388) | Ratio [2] | Ratio [3] | other results
CN(C)CCNC(=O)c1cn(CCN(C)C)c(=O)c2cc3ccccc3nc12 | 0.123 µM | 0.05 µM | 0.054 µM | 0.8 | 1.1 | –
COc1ccc(-n2cc(C(=O)NCCN(C)C)c3nc4c(C)cccc4cc3c2=O)cc1OC | 0.0094 µM | 0.0044 µM | 0.012 µM | 1.3 | 1.5 | Cures (Mus musculus [4]): 0; Cures (Mus musculus [5]): 4; Growth delay (Mus musculus [6]): 16 days; Growth delay (Mus musculus [7]): >20 days
Cc1cccc2cc3c(O)ncc(C(=O)NCCN(C)C)c3nc12 | 0.026 µM | 0.01 µM | 0.011 µM | 1.9 | 2.6 | Cures (Mus musculus [8]): 0; Growth delay (Mus musculus [9]): 14 days
Cc1cc2c3c(cccc3n1)C(=O)c1cccc(C(=O)NCCN(C)C)c1-2 | – | – | – | 2.5 | 2.5 | Cures (Mus musculus [10]): 5; Growth delay (Mus musculus [11]): >20 days
CN(C)CCNC(=O)c1cn(C)c(=O)c2cc3ccccc3nc12 | – | – | 0.014 µM | – | – | –
Cc1cccc2cc3c(=O)n([C@@H](C)c4ccccc4)cc(C(=O)NCCN(C)C)c3nc12 | 1.07 µM | 0.161 µM | 0.59 µM | 0.8 | 1.1 | –
Cc1cccc2cc3c(NCCN(C)C)ncc(C(=O)NCCN(C)C)c3nc12 | – | – | 0.0024 µM | – | – | Cures (Mus musculus [12]): 0; Growth delay (Mus musculus [13]): 6 days
CCCCn1cc(C(=O)NCCN(C)C)c2nc3c(C)cccc3cc2c1=O | 0.051 µM | 0.015 µM | 0.014 µM | 2.3 | 3 | Cures (Mus musculus [14]): 0; Cures (Mus musculus [15]): 5; Growth delay (Mus musculus [16]): >20 days; Growth delay (Mus musculus [17]): 18 days
Cc1cccc2cc3c(=O)n(CCN(C)C)cc(C(=O)NCCN(C)C)c3nc12 | 0.0085 µM | 0.0037 µM | 0.0068 µM | 0.7 | 0.9 | Cures (Mus musculus [14]): 0; Growth delay (Mus musculus [17]): 14 days
Cc1cccc2cc3c(=O)n(C)cc(C(=O)NCCN(C)C)c3nc12 | 0.0067 µM | 0.0017 µM | 0.0021 µM | 5.6 | 7.9 | Cures (Mus musculus [18]): 10; Cures (Mus musculus [19]): 4; Cures (Mus musculus [20]): 4; Growth delay (Mus musculus [7]): >20 days; Growth delay (Mus musculus [17]): >20 days; Growth delay (Mus musculus [13]): >20 days
Cc1cccc2cc3c(=O)n(CCN(C)CCCN(C)CCn4cc(C(=O)NCCN(C)C)c5nc6c(C)cccc6cc5c4=O)cc(C(=O)NCCN(C)C)c3nc12 | 0.001 µM | 0.0047 µM | 0.022 µM | 0.3 | 0.4 | –
CN(C)CCNC(=O)c1cccc2cc3ccccc3nc12 | – | – | 0.071 µM | – | – | Cures (Mus musculus [21]): 0; Growth delay (Mus musculus [22]): 13 days
COc1cc(NS(C)(=O)=O)ccc1Nc1c2ccccc2nc2ccccc12 [AMSACRINE] | – | – | – | – | – | Cures (Mus musculus [23]): 0; Growth delay (Mus musculus [24]): 2 days
CC[C@@]1(O)C(=O)OCc2c1cc1n(c2=O)Cc2cc3ccccc3nc2-1 [CAMPTOTHECIN] | – | – | – | 2 | 1.4 | –
COc1cccc2c1C(=O)c1c(O)c3c(c(O)c1C2=O)C[C@@](O)(C(C)=O)C[C@@H]3O[C@H]1C[C@H](N)[C@H](O)[C@H](C)O1 [DAUNORUBICIN] | – | – | – | – | – | Cures (Mus musculus [25]): 0; Growth delay (Mus musculus [26]): 0 days
COc1cccc2c1C(=O)c1c(O)c3c(c(O)c1C2=O)C[C@@](O)(C(=O)CO)C[C@@H]3O[C@H]1C[C@H](N)[C@H](O)[C@H](C)O1 [DOXORUBICIN] | – | – | – | 4.4 | 13 | Cures (Mus musculus [27]): 0; Growth delay (Mus musculus [28]): 8 days
COc1cc([C@@H]2c3cc4c(cc3[C@@H](O[C@@H]3O[C@@H]5CO[C@@H](C)O[C@H]5[C@H](O)[C@H]3O)[C@H]3COC(=O)[C@H]23)OCO4)cc(OC)c1O [ETOPOSIDE] | 0.16 µM | 0.18 µM | 0.15 µM | 13 | 90 | Cures (Mus musculus [29]): 0; Growth delay (Mus musculus [30]): 1.5 days
CCc1c2c(nc3ccc(OC(=O)N4CCC(N5CCCCC5)CC4)cc13)-c1cc3c(c(=O)n1C2)COC(=O)[C@]3(O)CC [IRINOTECAN] | – | – | – | – | – | Cures (Mus musculus [31]): 0; Growth delay (Mus musculus [32]): 7 days
O=C1c2c(O)ccc(O)c2C(=O)c2c(NCCNCCO)ccc(NCCNCCO)c21 [MITOXANTRONE] | – | – | – | – | – | Cures (Mus musculus [25]): 0; Growth delay (Mus musculus [26]): 2 days
